Test results: ChEMBL document CHEMBL1949612, “Design, synthesis, and functionalization of dimeric peptides targeting chemokine receptor CXCR4” (J Med Chem, 2011)
*1 amine or outer side, *2 acyl side, *3 side chain or, on linkers, in order; H or OH if unused. Where a SMILES comes first, the peptide text is derived from it. Bridges are numbered along the chain shown (N, C = ends). Roman numbers before positions name the chains, in order. [ ]: non-standard residue; d: D form. The star is where a group is joined. C16 diacid = O=C(O)CCCCCCCCCCCCCCC(=O)*; Sebacoyl = O=C(CCCCCCCCC(=O)[*:2])[*:1]; 2Nal = N[C@@H](Cc1ccc2ccccc2c1)C(=O)O; Suberoyl = O=C(CCCCCCC(=O)[*:2])[*:1]; Adipoyl = O=C(CCCCC(=O)[*:2])[*:1]; Glutaryl = O=C(CCCC(=O)[*:2])[*:1]; dNMeOrn = CN[C@H](CCCN)C(=O)O; Suc = O=C(CCC(=O)[*:2])[*:1]

target: C-X-C chemokine receptor type 4 (Homo sapiens, UniProt P61073); assay: Displacement of [125I]-CPCR4 from CXCR4 receptor in human Jurkat cells after 2 hrs by gamma counting; type: cell-based
Sequence (P61073 whole entry): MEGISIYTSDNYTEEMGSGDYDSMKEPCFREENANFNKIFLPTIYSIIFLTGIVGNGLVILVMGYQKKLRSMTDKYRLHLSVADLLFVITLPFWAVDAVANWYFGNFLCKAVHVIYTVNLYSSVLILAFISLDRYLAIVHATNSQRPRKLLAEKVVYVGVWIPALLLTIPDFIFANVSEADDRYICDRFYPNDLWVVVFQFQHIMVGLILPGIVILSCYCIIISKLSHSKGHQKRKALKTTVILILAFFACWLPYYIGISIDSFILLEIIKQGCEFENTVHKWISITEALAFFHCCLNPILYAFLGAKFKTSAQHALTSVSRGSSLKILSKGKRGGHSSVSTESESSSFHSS
Method in brief: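 Whole Jurkat cells (400000 per tube) in PBS/0.2% BSA were incubated with ~0.1 nM (3.1 kBq) 125I-CPCR4 and test peptide at 10^-11 to 10^-5 M, shaken 2 h at RT. Nonspecific binding was taken with 1 μM unlabeled CPCR4. Cells were pelleted, washed twice with cold PBS, and bound activity was counted. Runs were done in triplicate, repeated 2–3 times. IC50 was fitted by nonlinear regression.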

In order of falling IC50:
1. CC(=O)NCCC[C@@H]1C(=O)N[C@@H](CCCNC(N)=O)C(=O)N[C@@H](Cc2ccc3ccccc3c2)C(=O)NCC(=O)N[C@H](Cc2ccc(O)cc2)C(=O)N1C  1 µM
2. CN1C(=O)[C@@H](Cc2ccc(O)cc2)NC(=O)CNC(=O)[C@H](Cc2ccc3ccccc3c2)NC(=O)[C@H](CCCNC(=N)N)NC(=O)[C@H]1CCCNC(=O)C[C@H](NC(=O)CCCCCNC(=O)CN1CCN(CC(=O)O)CCN(CC(=O)O)CCN(CC(=O)O)CC1)C(=O)NCCC[C@@H]1C(=O)N[C@@H](CCCNC(=N)N)C(=O)N[C@@H](Cc2ccc3ccccc3c2)C(=O)NCC(=O)N[C@H](Cc2ccc(O)cc2)C(=O)N1C  0.098 µM
3. CC(=O)NCCC[C@@H]1C(=O)N[C@@H](CCCNC(=N)N)C(=O)N[C@@H](Cc2ccc3ccccc3c2)C(=O)NCC(=O)N[C@H](Cc2ccc(O)cc2)C(=O)N1C  0.06 µM
4. CN1C(=O)[C@@H](Cc2ccc(O)cc2)NC(=O)CNC(=O)[C@H](Cc2ccc3ccccc3c2)NC(=O)[C@H](CCCNC(=N)N)NC(=O)[C@H]1CCCNC(=O)CNC(=O)C[C@H](NC(=O)CCCCCNC(=O)CN1CCN(CC(=O)O)CCN(CC(=O)O)CCN(CC(=O)O)CC1)C(=O)NCC(=O)NCCC[C@@H]1C(=O)N[C@@H](CCCNC(=N)N)C(=O)N[C@@H](Cc2ccc3ccccc3c2)C(=O)NCC(=O)N[C@H](Cc2ccc(O)cc2)C(=O)N1C  0.039 µM
5. CN1C(=O)[C@@H](Cc2ccc(O)cc2)NC(=O)CNC(=O)[C@H](Cc2ccc3ccccc3c2)NC(=O)[C@H](CCCNC(=N)N)NC(=O)[C@H]1CCCNC(=O)CCCCCCCCCCCCCCC(=O)NCCC[C@@H]1C(=O)N[C@@H](CCCNC(=N)N)C(=O)N[C@@H](Cc2ccc3ccccc3c2)C(=O)NCC(=O)N[C@H](Cc2ccc(O)cc2)C(=O)N1C (I: cyclo([2Nal]G[dY][dNMeOrn]R) / II: cyclo([2Nal]G[dY][dNMeOrn]R); linker I:4-II:4 via C16 diacid)  0.033 µM
6. CN1C(=O)[C@@H](Cc2ccc(O)cc2)NC(=O)CNC(=O)[C@H](Cc2ccc3ccccc3c2)NC(=O)[C@H](CCCNC(=N)N)NC(=O)[C@H]1CCCNC(=O)CC(CC(=O)NCCC[C@@H]1C(=O)N[C@@H](CCCNC(=N)N)C(=O)N[C@@H](Cc2ccc3ccccc3c2)C(=O)NCC(=O)N[C@H](Cc2ccc(O)cc2)C(=O)N1C)NC(=O)CCCCCNC(=O)CN1CCN(CC(=O)O)CCN(CC(=O)O)CCN(CC(=O)O)CC1 (stereo partly drawn)  0.031 µM
7. CN1C(=O)[C@@H](Cc2ccc(O)cc2)NC(=O)CNC(=O)[C@H](Cc2ccc3ccccc3c2)NC(=O)[C@H](CCCN=C(N)N)NC(=O)[C@H]1CCCNC(=O)CCCC(=O)NCCC[C@@H]1C(=O)N[C@@H](CCCNC(N)=O)C(=O)N[C@@H](Cc2ccc3ccccc3c2)C(=O)NCC(=O)N[C@H](Cc2ccc(O)cc2)C(=O)N1C  0.019 µM
8. CN1C(=O)[C@@H](Cc2ccc(O)cc2)NC(=O)CNC(=O)[C@H](Cc2ccc3ccccc3c2)NC(=O)[C@H](CCCN=C(N)N)NC(=O)[C@H]1CCCNC(=O)CNC(=O)CC(CC(=O)NCC(=O)NCCC[C@@H]1C(=O)N[C@@H](CCCN=C(N)N)C(=O)N[C@@H](Cc2ccc3ccccc3c2)C(=O)NCC(=O)N[C@H](Cc2ccc(O)cc2)C(=O)N1C)NC(=O)CCCCCNC(=O)CN1CCN(CC(=O)O)CCN(CC(=O)O)CCN(CC(=O)O)CC1  0.017 µM
9. CN1C(=O)[C@@H](Cc2ccc(O)cc2)NC(=O)CNC(=O)[C@H](Cc2ccc3ccccc3c2)NC(=O)[C@H](CCCNC(=N)N)NC(=O)[C@H]1CCCNC(=O)CNC(=O)CCCC(=O)NCC(=O)NCCC[C@@H]1C(=O)N[C@@H](CCCNC(=N)N)C(=O)N[C@@H](Cc2ccc3ccccc3c2)C(=O)NCC(=O)N[C@H](Cc2ccc(O)cc2)C(=O)N1C  0.014 µM
10. CN1C(=O)[C@@H](Cc2ccc(O)cc2)NC(=O)CNC(=O)[C@H](Cc2ccc3ccccc3c2)NC(=O)[C@H](CCCNC(=N)N)NC(=O)[C@H]1CCCNC(=O)CCC(=O)NCCC[C@@H]1C(=O)N[C@@H](CCCNC(=N)N)C(=O)N[C@@H](Cc2ccc3ccccc3c2)C(=O)NCC(=O)N[C@H](Cc2ccc(O)cc2)C(=O)N1C (I: cyclo([2Nal]G[dY][dNMeOrn]R) / II: cyclo([2Nal]G[dY][dNMeOrn]R); linker I:4-II:4 via Suc)  0.012 µM
11. CN1C(=O)[C@@H](Cc2ccc(O)cc2)NC(=O)CNC(=O)[C@H](Cc2ccc3ccccc3c2)NC(=O)[C@H](CCCN=C(N)N)NC(=O)[C@H]1CCCNC(=O)CNC(=O)CC(=O)NCC(=O)NCCC[C@@H]1C(=O)N[C@@H](CCCN=C(N)N)C(=O)N[C@@H](Cc2ccc3ccccc3c2)C(=O)NCC(=O)N[C@H](Cc2ccc(O)cc2)C(=O)N1C  0.008 µM
12. CN1C(=O)[C@@H](Cc2ccc(O)cc2)NC(=O)CNC(=O)[C@H](Cc2ccc3ccccc3c2)NC(=O)[C@H](CCCNC(=N)N)NC(=O)[C@H]1CCCNC(=O)CNC(=O)CCC(=O)NCC(=O)NCCC[C@@H]1C(=O)N[C@@H](CCCNC(=N)N)C(=O)N[C@@H](Cc2ccc3ccccc3c2)C(=O)NCC(=O)N[C@H](Cc2ccc(O)cc2)C(=O)N1C  0.006 µM
13. CN1C(=O)[C@@H](Cc2ccc(O)cc2)NC(=O)CNC(=O)[C@H](Cc2ccc3ccccc3c2)NC(=O)[C@H](CCCNC(=N)N)NC(=O)[C@H]1CCCN  0.006 µM
14. CN1C(=O)[C@@H](Cc2ccc(O)cc2)NC(=O)CNC(=O)[C@H](Cc2ccc3ccccc3c2)NC(=O)[C@H](CCCNC(=N)N)NC(=O)[C@H]1CCCNC(=O)CCCC(=O)NCCC[C@@H]1C(=O)N[C@@H](CCCNC(=N)N)C(=O)N[C@@H](Cc2ccc3ccccc3c2)C(=O)NCC(=O)N[C@H](Cc2ccc(O)cc2)C(=O)N1C (I: cyclo([2Nal]G[dY][dNMeOrn]R) / II: cyclo([2Nal]G[dY][dNMeOrn]R); linker I:4-II:4 via Glutaryl)  0.004 µM
15. CN1C(=O)[C@@H](Cc2ccc(O)cc2)NC(=O)CNC(=O)[C@H](Cc2ccc3ccccc3c2)NC(=O)[C@H](CCCN=C(N)N)NC(=O)[C@H]1CCCNC(=O)CCCCC(=O)NCCC[C@@H]1C(=O)N[C@@H](CCCN=C(N)N)C(=O)N[C@@H](Cc2ccc3ccccc3c2)C(=O)NCC(=O)N[C@H](Cc2ccc(O)cc2)C(=O)N1C (I: cyclo([2Nal]G[dY][dNMeOrn]R) / II: cyclo([2Nal]G[dY][dNMeOrn]R); linker I:4-II:4 via Adipoyl)  0.004 µM
16. CN1C(=O)[C@@H](Cc2ccc(O)cc2)NC(=O)CNC(=O)[C@H](Cc2ccc3ccccc3c2)NC(=O)[C@H](CCCN=C(N)N)NC(=O)[C@H]1CCCNC(=O)CCCCCCCCCCCC(=O)NCCC[C@@H]1C(=O)N[C@@H](CCCNC(N)=O)C(=O)N[C@@H](Cc2ccc3ccccc3c2)C(=O)NCC(=O)N[C@H](Cc2ccc(O)cc2)C(=O)N1C  0.004 µM
17. CN1C(=O)[C@@H](Cc2ccc(O)cc2)NC(=O)CNC(=O)[C@H](Cc2ccc3ccccc3c2)NC(=O)[C@H](CCCNC(=N)N)NC(=O)[C@H]1CCCNC(=O)CCCCCCC(=O)NCCC[C@@H]1C(=O)N[C@@H](CCCNC(=N)N)C(=O)N[C@@H](Cc2ccc3ccccc3c2)C(=O)NCC(=O)N[C@H](Cc2ccc(O)cc2)C(=O)N1C (I: cyclo([2Nal]G[dY][dNMeOrn]R) / II: cyclo([2Nal]G[dY][dNMeOrn]R); linker I:4-II:4 via Suberoyl)  0.003 µM
18. CN1C(=O)[C@@H](Cc2ccc(O)cc2)NC(=O)CNC(=O)[C@H](Cc2ccc3ccccc3c2)NC(=O)[C@H](CCCN=C(N)N)NC(=O)[C@H]1CCCNC(=O)CCCCCCCCC(=O)NCCC[C@@H]1C(=O)N[C@@H](CCCN=C(N)N)C(=O)N[C@@H](Cc2ccc3ccccc3c2)C(=O)NCC(=O)N[C@H](Cc2ccc(O)cc2)C(=O)N1C (I: cyclo([2Nal]G[dY][dNMeOrn]R) / II: cyclo([2Nal]G[dY][dNMeOrn]R); linker I:4-II:4 via Sebacoyl)  0.002 µM
